Assay results reported in ChEMBL document CHEMBL4422635, “Structure-Based Discovery of a Subtype-Selective Inhibitor Targeting a Transient Receptor Potential Vanilloid Channel” (J Med Chem, 2019).
Activity calls are given as the source filed them. The calls are words filed in the database; no cut-off is given here.

Legend:
PC-3M = assay: Antimetastatic activity in human PC3M cells transfected with TRPV2 siRNA at 5 to 20 uM after 24 hrs by transwell migration assay; type: functional, cell-based
Homo sapiens = species on record: Homo sapiens; assay: Inhibition of LPA-induced TRPV2/LPAR1 mediated cell migration in human PC3M cells at 20 uM after 24 hrs by transwell migration assay; type: cell-based
[1] = biological target: Transient receptor potential cation channel subfamily V member 1 (Mus musculus) (UniProt Q704Y3); assay: Antagonist activity at mouse TRPV1 expressed in HEK293T cells assessed as inhibition of 2-APB evoked currents at 3 to 10 uM -60 mV holding potential by whole-cell patch clamp assay; type: cell-based
Chain of Transient receptor potential cation channel subfamily V member 1 (Mus musculus) (Q704Y3 whole entry): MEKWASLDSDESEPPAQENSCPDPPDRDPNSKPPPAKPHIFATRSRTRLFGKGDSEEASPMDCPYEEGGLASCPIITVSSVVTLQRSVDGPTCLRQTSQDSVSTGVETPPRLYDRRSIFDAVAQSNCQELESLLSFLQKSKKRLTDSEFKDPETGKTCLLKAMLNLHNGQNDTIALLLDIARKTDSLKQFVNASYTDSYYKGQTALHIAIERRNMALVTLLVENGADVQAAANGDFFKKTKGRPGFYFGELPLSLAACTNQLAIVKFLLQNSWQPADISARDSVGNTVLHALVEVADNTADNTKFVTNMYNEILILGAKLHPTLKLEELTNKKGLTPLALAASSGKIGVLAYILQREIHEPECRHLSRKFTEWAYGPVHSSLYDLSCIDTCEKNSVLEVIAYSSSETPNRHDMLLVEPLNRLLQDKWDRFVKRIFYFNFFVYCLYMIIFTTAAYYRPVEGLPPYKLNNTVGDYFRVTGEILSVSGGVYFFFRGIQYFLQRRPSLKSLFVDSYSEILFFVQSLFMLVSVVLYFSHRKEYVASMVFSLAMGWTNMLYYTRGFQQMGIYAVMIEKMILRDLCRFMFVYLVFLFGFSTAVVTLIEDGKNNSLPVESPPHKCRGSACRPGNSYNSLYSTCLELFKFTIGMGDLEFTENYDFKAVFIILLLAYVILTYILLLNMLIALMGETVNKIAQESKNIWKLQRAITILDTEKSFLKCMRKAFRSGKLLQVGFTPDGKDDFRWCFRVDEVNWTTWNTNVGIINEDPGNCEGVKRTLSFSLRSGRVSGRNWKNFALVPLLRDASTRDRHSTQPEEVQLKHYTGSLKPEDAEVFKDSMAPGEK
Procedure, shortened: (§1)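 Whole-cell voltage clamp of transiently transfected HEK293T cells co-expressing GFP, recorded 36-96 h post-transfection. Hold -60 mV; pipettes 3-7 MΩ. Bath 165 mM NaCl, 10 mM HEPES pH 7.3; pipette 140 mM KCl, 10 mM HEPES pH 7.3. Room temperature (~25 °C). IC50 from Hill fits of I/I0, the current ratio after vs before inhibitor; mean ± SEM.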

[2] = test system: T1, Transient receptor potential cation channel subfamily V member 2 (Mus musculus), Q9WTR1 [Q525A]; assay: Antagonist activity at mouse TRPV2 Q525A mutant expressed in HEK293T cells assessed as inhibition of 2-APB evoked currents at -60 mV holding potential by whole-cell patch clamp assay; type: cell-based; procedure, shortened: as §1
T1 sequence (whole entry): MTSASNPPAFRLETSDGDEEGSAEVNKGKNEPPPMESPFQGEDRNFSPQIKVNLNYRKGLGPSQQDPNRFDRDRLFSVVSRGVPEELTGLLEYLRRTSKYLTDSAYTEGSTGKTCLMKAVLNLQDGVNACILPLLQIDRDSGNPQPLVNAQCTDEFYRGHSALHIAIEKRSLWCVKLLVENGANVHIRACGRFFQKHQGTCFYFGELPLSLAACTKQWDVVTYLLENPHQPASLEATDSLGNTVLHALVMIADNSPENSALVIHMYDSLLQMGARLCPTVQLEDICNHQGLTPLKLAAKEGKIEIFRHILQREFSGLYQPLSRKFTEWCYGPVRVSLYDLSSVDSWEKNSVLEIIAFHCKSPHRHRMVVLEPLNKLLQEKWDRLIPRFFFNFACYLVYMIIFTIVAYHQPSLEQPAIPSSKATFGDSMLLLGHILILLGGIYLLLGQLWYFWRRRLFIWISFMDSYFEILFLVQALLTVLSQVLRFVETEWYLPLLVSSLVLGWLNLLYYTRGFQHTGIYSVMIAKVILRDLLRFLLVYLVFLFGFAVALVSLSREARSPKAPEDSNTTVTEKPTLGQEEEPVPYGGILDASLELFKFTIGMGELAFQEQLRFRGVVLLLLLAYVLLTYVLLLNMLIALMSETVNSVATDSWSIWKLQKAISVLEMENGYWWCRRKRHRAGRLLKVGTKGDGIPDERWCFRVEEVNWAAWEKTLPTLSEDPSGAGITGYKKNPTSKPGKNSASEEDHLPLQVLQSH

[3] = test system: Transient receptor potential cation channel subfamily V member 1 (Mus musculus), Q704Y3 [S513F,T551L]; assay: Antagonist activity at mouse TRPV1 S513F/T551L double mutant expressed in HEK293T cells assessed as inhibition of 2-APB evoked currents at 0.3 to 10 uM at -60 mV holding potential by whole-cell patch clamp assay; type: cell-based; procedure, shortened: as §1
Chain of Transient receptor potential cation channel subfamily V member 1 (Mus musculus), Q704Y3 [S513F,T551L] (Q704Y3 whole entry S513F/T551L): as the sequence (Q704Y3 whole entry) above, with S513F, T551L counted along it

inhibition [1]: inactive
inhibition [2]: inactive
inhibition [3]: Active
Compound: CCCN(C)c1cc(C(F)(F)F)nc(SCCC(=O)NCc2ccco2)n1
Activity (PC-3M): inactive
inhibition (Homo sapiens): Active
